According to ChEMBL document CHEMBL4130635, “2,4-Diaminoquinazolines as Dual Toll-like Receptor (TLR) 7/8 Modulators for the Treatment of Hepatitis B Virus” (J Med Chem, 2018):

Tests used:
Plasma [1] = assay: Anti-inflammatory activity in C57BL/6J mouse plasma assessed as IL-10 levels at 3 mg/kg, po by multiplex assay (reference value: 120 pg/ml); assay type: functional
In short: (§1)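 Single oral gavage in 20% HP-β-CD to healthy C57BL/6 mice, groups of 15 at 0.3, 1, 3, 10 or 30 mg/kg. Three mice per group sacrificed at 0.5, 1, 2, 4 or 7 h. Plasma and liver cytokines by multiplex, maximum level reported, rounded to nearest multiple of 5.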

Cynomolgus monkey [2] = assay: Effect on cytokine profile in cynomolgus monkey plasma assessed as IL-12P70 levels at 1 mg/kg, po after 24 hrs by Luminex assay (reference value: 2.17 pg/ml); assay type: functional, organism-based; conditions: Macaca fascicularis
In short: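 Healthy cynomolgus monkeys given single oral doses of 1, 3, 9 and 30 mg/kg, with a 2-week wash-out planned between doses. Systemic cytokine levels in plasma were sampled at 0.5, 1, 2, 4, 9 and 24 h postdose.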

[3] = Cmax in Sprague-Dawley rat plasma at 10 mg/kg, po; assay type: ADME, organism-based; set-up: dose 10 mg/kg, route oral
In short: (§2)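 Male Sprague-Dawley rats given 10 mg/kg po as a solution. Compound measured in portal vein, systemic plasma and liver. Cmax taken from concentration–time profiles.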

Liver [4] = assay: Upregulation of IP-10 mRNA expression levels in C57BL/6J mouse liver at 30 mg/kg, po by RT-qPCR analysis (reference value: 1); assay type: functional
Cynomolgus monkey [5] = assay: Proinflammatory activity in cynomolgus monkey plasma assessed as IL-6 levels at 30 mg/kg, po after 24 hrs by Luminex assay (reference value: 80 pg/ml); assay type: functional, Macaca fascicularis
Liver [6] = assay: Effect on cytokine profile in C57BL/6J mouse liver assessed as IFNgamma levels at 30 mg/kg, po by multiplex assay; assay type: functional; in short: as §1
[7] = Cmax in Sprague-Dawley rat liver at 10 mg/kg, po; assay type: ADME, organism-based; set-up: dose 10 mg/kg, route oral; in short: as §2
[8] = Cmax in cynomolgus monkey plasma at 9 mg/kg, po by LC-MS analysis; assay type: ADME, organism-based, Macaca fascicularis; set-up: dose 9 mg/kg, route oral
In short: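 Healthy cynomolgus monkeys received oral doses of 1, 3, 9 and 30 mg/kg, with a 2-week wash-out between doses. Systemic compound concentrations by LC−MS at 0.25, 0.5, 1, 2, 4, 8 and 24 h postdose.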

[9] = target: T1, Toll-like receptor 8 (Homo sapiens) (UniProt Q9NR97); assay: Agonist activity at human TLR8 expressed in HEK293 cells assessed as induction of receptor activation incubated for 6 hrs by NF-kappaB-luciferase reporter gene assay; assay type: cell-based
T1 sequence (whole entry): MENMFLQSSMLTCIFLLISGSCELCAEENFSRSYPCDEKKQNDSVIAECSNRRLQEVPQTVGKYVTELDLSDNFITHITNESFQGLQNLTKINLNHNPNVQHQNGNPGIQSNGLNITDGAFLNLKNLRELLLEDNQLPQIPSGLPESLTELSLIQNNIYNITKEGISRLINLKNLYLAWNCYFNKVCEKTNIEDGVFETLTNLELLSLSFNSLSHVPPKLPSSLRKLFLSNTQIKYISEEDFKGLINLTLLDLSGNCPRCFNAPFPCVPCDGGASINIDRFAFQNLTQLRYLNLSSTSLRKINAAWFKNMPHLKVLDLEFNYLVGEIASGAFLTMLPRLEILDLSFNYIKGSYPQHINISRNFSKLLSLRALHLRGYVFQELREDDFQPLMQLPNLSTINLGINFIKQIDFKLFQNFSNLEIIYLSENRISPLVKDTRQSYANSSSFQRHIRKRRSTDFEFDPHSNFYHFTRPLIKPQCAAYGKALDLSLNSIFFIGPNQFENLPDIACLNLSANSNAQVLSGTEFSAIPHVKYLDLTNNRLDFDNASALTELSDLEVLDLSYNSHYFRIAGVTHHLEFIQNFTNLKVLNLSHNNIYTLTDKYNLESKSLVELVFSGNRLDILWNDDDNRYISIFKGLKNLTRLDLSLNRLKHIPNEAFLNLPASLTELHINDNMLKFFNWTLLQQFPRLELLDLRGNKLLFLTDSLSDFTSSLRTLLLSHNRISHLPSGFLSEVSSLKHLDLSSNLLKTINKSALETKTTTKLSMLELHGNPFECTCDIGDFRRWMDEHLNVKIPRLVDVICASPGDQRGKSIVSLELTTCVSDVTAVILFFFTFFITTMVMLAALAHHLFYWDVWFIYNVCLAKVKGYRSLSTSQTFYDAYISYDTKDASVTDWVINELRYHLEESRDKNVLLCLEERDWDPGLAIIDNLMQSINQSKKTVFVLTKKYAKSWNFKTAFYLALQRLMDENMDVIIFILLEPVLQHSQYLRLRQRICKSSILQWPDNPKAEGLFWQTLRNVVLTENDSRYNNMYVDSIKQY

TK6 = assay: Genotoxicity in human TK6 cells by in vitro micronuleus test; assay type: toxicity, cell-based
In short: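 In vitro micronucleus test in TK-6 cells.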

Plasma [10] = assay: Upregulation of IP-10 mRNA expression levels in C57BL/6J mouse plasma at 1 mg/kg, po by RT-qPCR analysis (reference value: 1); assay type: functional
Liver [11] = assay: Anti-inflammatory activity in C57BL/6J mouse liver assessed as IL-10 levels at 10 mg/kg, po by multiplex assay (reference value: 2 pg/g); assay type: functional; in short: as §1
D(1A) dopamine receptor = D(1A) dopamine receptor (Homo sapiens, UniProt P21728); assay: Inhibition of dopamine D1 receptor (unknown origin)
Liver [12] = assay: Anti-inflammatory activity in C57BL/6J mouse liver assessed as IL-10 levels at 1 mg/kg, po by multiplex assay (reference value: 2 pg/g); assay type: functional
In short: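 Mice (C57BL/6) got a single oral dose of 0.3–30 mg/kg in 20% HP-β-CD, in groups of 15. Three per group were sacrificed at 0.5, 1, 2, 4 or 7 h, and liver cytokines were measured by multiplex. Values were rounded to the nearest multiple of 5.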

Sequence of D(1A) dopamine receptor (P21728 whole entry): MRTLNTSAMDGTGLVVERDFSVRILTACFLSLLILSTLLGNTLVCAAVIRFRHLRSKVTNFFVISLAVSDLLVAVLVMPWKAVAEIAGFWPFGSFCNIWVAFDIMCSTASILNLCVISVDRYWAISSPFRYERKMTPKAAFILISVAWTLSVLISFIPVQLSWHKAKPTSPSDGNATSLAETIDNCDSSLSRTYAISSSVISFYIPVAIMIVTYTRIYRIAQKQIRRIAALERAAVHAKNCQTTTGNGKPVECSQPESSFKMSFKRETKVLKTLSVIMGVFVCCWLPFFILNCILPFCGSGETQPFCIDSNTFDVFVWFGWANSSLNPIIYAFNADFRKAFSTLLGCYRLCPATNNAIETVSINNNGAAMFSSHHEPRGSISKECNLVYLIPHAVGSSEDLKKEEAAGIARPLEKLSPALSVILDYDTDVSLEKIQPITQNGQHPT

CCC[C@@H](CCO)Nc1nc(N)nc2c(F)cccc12
Activity (Plasma [1]): 1115 pg/mL | Activity (Cynomolgus monkey [2]): Below limit of detection | Cmax [3]: 16 ng/mL | fold change (FC) (Liver [4]): 1180 | Activity (Cynomolgus monkey [5]): 5285 pg/mL | Activity (Liver [6]): 700 pg/g | Cmax [7]: 285 ng/g | Cmax [8]: 815 ng/mL | MEC [9]: 0.16 µM | Activity (TK6): Non-Toxic | fold change (FC) (Plasma [10]): 845 | Activity (Liver [11]): 2265 pg/g | IC50 (D(1A) dopamine receptor): > 10 µM | Activity (Liver [12]): 535 pg/g
